Laboratory results as given in ChEMBL document CHEMBL2146390, “Identification of Hydroxybenzoic Acids as Selective Lactate Receptor (GPR81) Agonists with Antilipolytic Effects” (ACS Med Chem Lett, 2012).
pEC50: −log10 of the molar value. Activity calls are given as the source filed them. The rule behind the calls is not given here.

Assays:
[1] = target: Hydroxycarboxylic acid receptor 1 (Homo sapiens, UniProt Q9BXC0); experiment: Agonist activity at human recombinant GPR81 transfected in african green monkey COS-7 cells after 20 mins by [35S]GTPgammaS binding assay; assay type: functional, cell-based
How it was run: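 hGPR81 agonism measured by GTPγS binding, run as in an earlier cited report; EC50 values are the mean of at least two determinations with standard deviation.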

[2] = test system: Mus musculus; experiment: Antilipolytic activity in DIO C57B16/J mouse assessed as reduction in nonesterified free fatty acid cholesterol level at 30 mg/kg, po after 30 mins by enzymatic assay; assay type: functional, organism-based; design: dose 30 mg/kg
How it was run: (§1)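 Acute oral dosing at 30, 100 or 300 mg/kg in C57Bl6/J mice fed high-fat chow for 10 weeks (DIO) and fasted overnight. Nonesterified free fatty acid cholesterol (NEFAc) served as the lipolysis marker. Niacin 30 was a reference arm, and groups were compared with vehicle (P < 0.05, P < 0.01).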

[3] = target: G-protein coupled receptor 81 (Macaca mulatta, UniProt B9UM29); experiment: Agonist activity at monkey GPR81; assay type: functional
[4] = target: G-protein coupled receptor 81 (Canis lupus familiaris, UniProt B9UM26); experiment: Agonist activity at dog GPR81; assay type: functional
[5] = target: T1, Protein Gpr81 (Rattus norvegicus, UniProt G3V906); experiment: Agonist activity at rat GPR81; assay type: functional
T1 sequence (G3V906 whole entry): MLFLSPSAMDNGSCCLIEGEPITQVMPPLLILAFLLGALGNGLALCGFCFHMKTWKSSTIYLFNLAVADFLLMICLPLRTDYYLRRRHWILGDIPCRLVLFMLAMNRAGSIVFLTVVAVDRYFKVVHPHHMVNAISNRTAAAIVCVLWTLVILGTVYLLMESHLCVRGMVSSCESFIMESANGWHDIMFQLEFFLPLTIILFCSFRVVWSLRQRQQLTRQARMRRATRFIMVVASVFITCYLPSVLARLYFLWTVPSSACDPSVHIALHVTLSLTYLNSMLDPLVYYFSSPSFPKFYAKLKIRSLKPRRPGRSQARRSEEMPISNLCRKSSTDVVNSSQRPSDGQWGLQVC

[6] = target: T2, Hydroxycarboxylic acid receptor 1 (Mus musculus, UniProt Q8C131); experiment: Agonist activity at mouse GPR81; assay type: functional
T2 sequence (Q8C131 whole entry): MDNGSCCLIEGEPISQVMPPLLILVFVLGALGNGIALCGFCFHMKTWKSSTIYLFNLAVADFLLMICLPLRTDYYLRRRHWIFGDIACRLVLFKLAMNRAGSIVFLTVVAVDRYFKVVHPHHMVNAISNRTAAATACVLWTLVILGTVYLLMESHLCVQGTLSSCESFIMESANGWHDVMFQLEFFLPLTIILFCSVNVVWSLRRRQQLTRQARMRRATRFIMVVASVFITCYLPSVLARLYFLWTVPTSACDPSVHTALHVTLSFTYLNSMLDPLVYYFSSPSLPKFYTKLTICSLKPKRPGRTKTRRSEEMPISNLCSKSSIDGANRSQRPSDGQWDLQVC

[7] = Agonist activity at hamster GPR81; assay type: functional, Cricetinae
[8] = Tmax in C57B16/J mouse at 30 mg/kg, po; assay type: ADME, organism-based; design: dose 30 mg/kg, route oral; details: in vivo
How it was run: (§2)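 Mice received single oral doses of 30 or 100 mg/kg. Exposure was followed over time to derive tmax, AUCinf, Cmax (ng/mL, converted to μM) and t1/2.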

[9] = Tmax in C57B16/J mouse at 100 mg/kg, po; assay type: ADME, organism-based; design: dose 100 mg/kg, route oral; details: in vivo; how it was run: as §2
[10] = AUC (0 to infinity) in C57B16/J mouse at 30 mg/kg, po; assay type: ADME, organism-based; design: dose 30 mg/kg, route oral, time infinity; details: plasma; how it was run: as §2
[11] = AUC (0 to infinity) in C57B16/J mouse at 100 mg/kg, po; assay type: ADME, organism-based; design: time infinity, dose 100 mg/kg, route oral; details: plasma; how it was run: as §2
[12] = Cmax in C57B16/J mouse at 30 mg/kg, po; assay type: ADME, organism-based; design: dose 30 mg/kg, route oral; details: in vivo; how it was run: as §2
[13] = Cmax in C57B16/J mouse at 100 mg/kg, po; assay type: ADME, organism-based; design: dose 100 mg/kg, route oral; details: in vivo; how it was run: as §2
[14] = Half life in C57B16/J mouse at 30 mg/kg, po; assay type: ADME, organism-based; design: dose 30 mg/kg, route oral; details: in vivo; how it was run: as §2
[15] = Half life in C57B16/J mouse at 100 mg/kg, po; assay type: ADME, organism-based; design: dose 100 mg/kg, route oral; details: in vivo; how it was run: as §2
[16] = test system: Mus musculus; experiment: Antilipolytic activity in DIO C57B16/J mouse assessed as reduction in nonesterified free fatty acid cholesterol level at 100 mg/kg, po after 30 mins by enzymatic assay; assay type: functional, organism-based; design: dose 100 mg/kg; how it was run: as §1
[17] = test system: Mus musculus; experiment: Antilipolytic activity in DIO C57B16/J mouse assessed as reduction in nonesterified free fatty acid cholesterol level at 300 mg/kg, po after 30 mins by enzymatic assay; assay type: functional, organism-based; design: dose 300 mg/kg; how it was run: as §1

Hydroxycarboxylic acid receptor 1 (Homo sapiens, UniProt Q9BXC0), sequence (Q9BXC0 whole entry): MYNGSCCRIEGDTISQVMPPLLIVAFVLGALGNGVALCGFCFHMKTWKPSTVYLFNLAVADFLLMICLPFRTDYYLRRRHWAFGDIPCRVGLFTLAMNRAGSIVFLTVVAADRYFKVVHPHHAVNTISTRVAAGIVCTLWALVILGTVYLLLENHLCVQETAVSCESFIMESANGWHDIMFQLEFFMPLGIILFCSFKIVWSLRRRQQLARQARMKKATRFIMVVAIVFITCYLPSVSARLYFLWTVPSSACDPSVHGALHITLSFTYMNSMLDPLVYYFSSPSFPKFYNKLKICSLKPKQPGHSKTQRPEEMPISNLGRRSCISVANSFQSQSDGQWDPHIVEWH
G-protein coupled receptor 81 (Canis lupus familiaris, UniProt B9UM26), sequence (B9UM26 whole entry): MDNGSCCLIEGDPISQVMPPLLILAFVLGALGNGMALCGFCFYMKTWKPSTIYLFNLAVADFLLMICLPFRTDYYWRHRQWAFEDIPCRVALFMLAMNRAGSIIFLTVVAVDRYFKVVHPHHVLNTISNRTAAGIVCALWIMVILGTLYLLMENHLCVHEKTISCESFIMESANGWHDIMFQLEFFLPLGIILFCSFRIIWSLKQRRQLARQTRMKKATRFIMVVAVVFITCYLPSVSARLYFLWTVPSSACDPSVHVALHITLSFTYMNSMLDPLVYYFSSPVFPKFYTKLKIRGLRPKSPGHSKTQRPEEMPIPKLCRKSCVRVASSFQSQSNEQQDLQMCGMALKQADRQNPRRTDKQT
G-protein coupled receptor 81 (Macaca mulatta, UniProt B9UM29), sequence (B9UM29 whole entry): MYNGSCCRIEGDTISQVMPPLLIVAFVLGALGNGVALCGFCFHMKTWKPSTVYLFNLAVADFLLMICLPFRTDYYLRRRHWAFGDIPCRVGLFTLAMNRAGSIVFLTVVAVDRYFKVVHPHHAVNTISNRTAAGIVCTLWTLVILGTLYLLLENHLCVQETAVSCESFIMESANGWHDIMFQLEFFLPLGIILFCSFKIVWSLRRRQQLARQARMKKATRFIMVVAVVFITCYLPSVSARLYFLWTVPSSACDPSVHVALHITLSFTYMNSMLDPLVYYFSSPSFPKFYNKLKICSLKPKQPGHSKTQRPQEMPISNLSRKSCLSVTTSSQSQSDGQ

Compound	pEC50 [1]	also measured
O=C(O)c1cc(O)cc(Br)c1	3.89	–
CC(C)(C)c1cc(O)cc(C(=O)O)c1	< 3.00	–
Cc1cc(O)cc(C(=O)O)c1	4.38	–
O=C(O)c1cccnc1	–	Activity [2]: Active
COc1cc(O)cc(C(=O)O)c1	< 3.00	–
O=P(O)(O)c1cc(O)cc(O)c1	< 3.00	–
OB(O)c1cccc(O)c1	< 3.00	–
O=C(O)c1cc(O)cc(C(F)(F)F)c1	< 3.00	–
O=C(O)c1cc(O)cc(-c2ccccc2)c1	< 3.00	–
O=C(O)c1cccc(O)c1 [3-HYDROXYBENZOIC ACID]	3.74	–
N#Cc1cc(O)cc(C(=O)O)c1	< 3.00	–
Oc1cc(O)cc(-c2nnn[nH]2)c1	< 3.00	–
O=C(O)c1cc(O)cc(O)c1 [3,5-DIHYDROXYBENZOIC ACID]	3.42	–
O=C(O)c1cc(O)cc(F)c1	4.42	–
O=C(O)c1cncc(O)c1	< 3.00	–
O=C(O)c1cc(O)c[n+]([O-])c1	< 3.00	–
O=C(O)c1cc(O)cc(Cl)c1	4.80	pEC50 [3]: 4.77; pEC50 [4]: 4.17; pEC50 [5]: 5.15; pEC50 [6]: 4.66; pEC50 [7]: 4.57; Tmax [8]: 30 min; Tmax [9]: 30 min; AUC(0-inf) [10]: 9360 ng·h/mL; AUC(0-inf) [11]: 51300 ng·h/mL; Cmax [12]: 67.2 µM; Cmax [13]: 342 µM; half-life [14]: 88.2 min; half-life [15]: 66 min; Activity [2]: Active; Activity [16]: Active; Activity [17]: Active
CP(=O)(O)c1cc(O)cc(O)c1	< 3.00	–
